Assay results gathered from unrelated publications.
Protocols differ between the studies behind these lines.
Fibroblast growth factor 14: Fibroblast growth factor 14 (Homo sapiens, UniProt Q92915)

Structure (SMILES)	target	effect on	action	technique	concentration	quantity	value
O=C(CN(Cc1ccccc1)S(=O)(=O)c1ccc(F)cc1)Nc1cccc(Cl)c1Cl	Fibroblast growth factor 14	thermal stability			25 µM	ΔTm	1 °C
CC(=O)ON=C1C=CC(=C(C#N)c2ccccc2)C=C1	Casein kinase I isoform epsilon (CSNK1E, Homo sapiens, UniProt P49674)	enzyme activity	inhibitor	ADP detection	2 µM	activity vs control	77%
C1=C/COCc2cc(ccc2OCCN2CCCC2)Nc2nccc(n2)-c2cccc(c2)COC/1	Death-associated protein kinase 3 (DAPK3, Homo sapiens, UniProt O43293)	binding			0.1 µM	remaining binding	53%
COc1ccc2oc(-c3ccc4nc(N)oc4c3)c/c(=N\c3ccccc3NC(=O)CCN)c2c1	Serine/threonine-protein kinase BRSK2 (BRSK2, Homo sapiens, UniProt Q8IWQ3)	binding			1 µM	remaining binding	85%
Cc1cc(F)cc2c(CCC(=O)N[C@@H]3C(=O)NC[C@H]3O)c(-c3ccc(F)cc3)[nH]c12	5-hydroxytryptamine receptor 1A (HTR1A, Homo sapiens, UniProt P08908)	cell-free assay			10 µM	inhibition	-8%
CC(=O)Nc1ccc(Oc2ccc3c(c2)C(=O)N(c2cc(C)ccc2C)C3=O)cc1	Fibroblast growth factor 14	binding		SPR		kon	69300 M⁻¹ s⁻¹
CCN1/C(=C/C(C)=O)Sc2ccc(F)cc21	Nociceptin receptor (OPRL1, Homo sapiens, UniProt P41146)	ligand displacement		radioligand	10 µM	inhibition	0.04%
CCCCC(=O)Nc1ccc(-c2ccc3ncn(CCC)c(=O)c3c2)cn1	Mitogen-activated protein kinase kinase kinase 13 (MAP3K13, Homo sapiens, UniProt O43283)	binding		competition with immobilised ligand	0.5 µM	remaining binding	94%
Cc1cccc(NC(=O)Cn2cc(CO)c3ccccc32)c1	Fibroblast growth factor 14	binding		SPR		koff	0.013 s⁻¹
NC/C(=C\F)COc1cccc(Cn2c(=S)[nH]c(=O)c3[nH]cnc32)c1	Glucocorticoid receptor (NR3C1, Homo sapiens, UniProt P04150)	ligand displacement		radioligand	10 µM	inhibition	< 50%
Cc1nc(CSc2nc(-c3ccc(C(C)(C)C)cc3)n[nH]2)cs1	Fibroblast growth factor 14	thermal stability			25 µM	ΔTm	0.3 °C
C#Cc1cc(-c2cc(Nc3nc(N[C@@H](C)c4ccc(F)cn4)ncc3Cl)n[nH]2)ccc1C=O	Serine/threonine-protein kinase TAO2 (TAOK2, Homo sapiens, UniProt Q9UL54)	enzyme activity	inhibitor		0.2 µM	inhibition	3.89%
